Laboratory results: ChEMBL document CHEMBL3286295, “Discovery of HDAC inhibitors with potent activity against multiple malaria parasite life cycle stages” (Eur J Med Chem, 2014)
Calls of active or inactive are those of the source. No cut-off for these calls is given here.

Assays:
Plasmodium falciparum [1] = assay: Antimalarial activity against late stage gametocyte stage of Plasmodium falciparum NF54 after 72 hrs; type: functional, organism-based; details: NF54, 72 h
Summary of the method: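 Stage IV gametocytes of NF54-pfs16-GFP, magnetically isolated day 8 post induction, 33,000 per well. Incubated 72 h with compound under 5% CO2/5% O2/80% N2, then overnight with Mitotracker Red CM-H2XRos (0.07 ug/ml). IC50 by sigmoidal variable-slope fit, mean ±SD, two experiments in duplicate.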

[2] = Cytotoxicity against erythrocytes (unknown origin); type: cell-based; details: Erythrocyte
HepG2 = assay: Cytotoxicity against human HepG2 cells after 48 hrs; type: ADME, cell-based; details: HepG2, 48 h
[3] = Selectivity index, ratio of IC50 for human HepG2 cells to IC50 for asexual blood stage of Plasmodium falciparum 3D7
Plasmodium falciparum [4] = assay: Antimalarial activity against asexual blood stage of Plasmodium falciparum 3D7 infected in human serum assessed as [3H]hypoxanthine incorporation incubated for 48 hrs prior to 3H]hypoxanthine addition measured after 24 hrs by liquid scintillation counting analysis; type: functional, organism-based; details: 3D7, Serum
Summary of the method: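 Synchronous ring-stage parasites (0.25% parasitaemia, 2.5% haematocrit) in RPMI 1640 with 10% heat-inactivated human serum, exposed to serially diluted compound for 48 h at 37°C. [3H]-hypoxanthine (0.5 μCi/well) then added for a further 24 h and counted by liquid scintillation. Inhibition is relative to 0.5% DMSO controls. IC50 by log-linear interpolation, mean (±SD) of three independent experiments, each in triplicate wells.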

[5] = Selectivity index, ratio of IC50 for human HepG2 cells to IC50 for exo-erythrocytic form of Plasmodium berghei
Plasmodium berghei [6] = assay: Antimalarial activity against exo-erythrocytic form of Plasmodium berghei infected in human HepG2 cells after 48 hrs; type: functional, organism-based; details: HepG2, 48 h
Summary of the method: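 HepG2-A16-CD81EGFP cells seeded 20–26 h before infection and given compound 18 h before infection (0.5% final DMSO). Infected with 1×10^3 luciferase-expressing P. berghei sporozoites per well, spun 3 min at 330xg, 37°C, then incubated 48 h at 37°C in 5% CO2. Read by luminescence. IC50 by four-parameter variable-slope nonlinear regression.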

Plasmodium falciparum [7] = assay: Inhibition of Plasmodium falciparum recombinant histone deacetylase1 using HDAC substrate 3 as substrate at 1 uM by fluorescence assay
Summary of the method: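 Recombinant PfHDAC1 tested at 1 μM compound in a fluorometric HDAC assay kit with Fluorogenic HDAC substrate 3. Percent inhibition vs controls, mean (±SD) of two independent assays, each in duplicate.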

Plasmodium falciparum [8] = assay: Inhibition of histone deacetylase in Plasmodium falciparum nuclear lysates at 1 uM by fluorescence assay
Summary of the method: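 Nuclear protein lysates prepared from trophozoite-stage P. falciparum with a nuclear extraction kit, tested at 1 μM compound in a fluorometric HDAC assay kit. Percent inhibition vs controls, mean (±SD) of two independent assays, each in duplicate.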

[9] = test system: Plasmodium falciparum 3D7; assay: Inhibition of HDAC in Plasmodium falciparum 3D7 trophozoites assessed as histone H4 hyperacetylation level at 500 nM after 3 hrs by Western blotting analysis relative to control
Summary of the method: (§1)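 Synchronous trophozoite-stage 3D7 parasites incubated 3 h with 500 nM compound or 0.05% DMSO vehicle. Vehicle samples taken at 0 and 3 h. Saponin lysis and PBS washing, then 15% SDS-PAGE and immunoblotting. Anti-RAP2 monoclonal used as loading control; infrared fluorescent secondary detection.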

[10] = test system: Plasmodium falciparum 3D7; assay: Inhibition of HDAC in Plasmodium falciparum 3D7 trophozoites assessed as histone H3 hyperacetylation level at 500 nM after 3 hrs by Western blotting analysis relative to control; summary of the method: as §1
[11] = Selectivity index, ratio of IC50 for human HepG2 cells to IC50 for late stage gametocyte stage of Plasmodium falciparum NF54; type: toxicity, cell-based; details: read-out: Ratio IC50
[12] = Selectivity index, ratio of IC50 for mouse RAW cells to IC50 for Plasmodium falciparum; type: toxicity, cell-based; details: read-out: Ratio IC50
RAW = assay: Cytotoxicity against mouse RAW cells by MTT assay; type: cell-based
Plasmodium falciparum [13] = assay: Antimalarial activity against Plasmodium falciparum infected in human erythrocytes after 72 hrs; type: functional, organism-based
[14] = Selectivity index, ratio of IC50 for human mammalian cells to IC50 for Plasmodium falciparum; type: toxicity; details: mammalian cells (cell line not named), read-out: Ratio IC50
Summary of the method: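 Ratio of HepG2 IC50 to P. falciparum 3D7 IC50. HepG2 toxicity assay: uninfected HepG2-A16-CD81EGFP cells treated as in the liver-stage assay, with medium instead of sporozoites, for 48 h. ATP measured by luminescence vs DMSO-treated cells. IC50 by four-parameter regression.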

[15] = Cytotoxicity against human mammalian cells after 72 to 96 hrs by MTT assay; type: cell-based
Plasmodium berghei [16] = assay: microbe, parasite or virus in culture; type: functional, organism-based; details: HepG2

Row | SMILES | IC50 (Plasmodium falciparum [1]) | IC50 (HepG2) | selectivity ratio [3] | IC50 (Plasmodium falciparum [4]) | selectivity ratio [5] | IC50 (Plasmodium berghei [6]) | inhibition (Plasmodium falciparum [7]) | inhibition (Plasmodium falciparum [8]) | inhibition [9] | inhibition [10] | also measured
1 | COc1ccc2nc3cc(Cl)ccc3c(Nc3cc(CN4CCCC4)c(O)c(CN4CCCC4)c3)c2n1 [PYRONARIDINE] | 2700 nM |  |  |  |  |  |  |  |  |  | 
2 | O=C(CCCCCCC(=O)Nc1ccccc1)NO [VORINOSTAT] |  |  |  |  |  |  |  |  |  |  | IC50 [2]: > 2200 nM
3 | CCCCc1ccc(C(=O)NOCCCCCC(=O)NO)cc1 | 5300 nM | 10800 nM | 41 | 260 nM | 6 | 1790 nM |  |  |  |  | 
4 | Cc1ccc(C(=O)NOCCCCCC(=O)NO)cc1C | 250 nM | 3240 nM | 27 | 120 nM | 10 | 310 nM | 82.6% | 93.3% | Active | Active | selectivity ratio [11]: 13
5 | CCCCCOc1ccc(C(=O)NOCCCCCC(=O)NO)cc1 |  | > 50000 nM | > 238 | 210 nM | > 10 | 5140 nM |  |  |  |  | 
6 | O=C(CCCCCONC(=O)c1ccc(F)cc1)NO | 2000 nM | 10300 nM | 18 | 580 nM | 4 | 2310 nM |  |  |  |  | 
7 | CCCCOc1ccc(C(=O)NOCCCCCC(=O)NO)cc1 |  | > 50000 nM | > 294 | 170 nM | > 23 | 2140 nM | 72.1% | 50.3% | Active | Active | 
8 | CC(C)c1ccc(C(=O)NOCCCCCC(=O)NO)cc1 |  | 8760 nM | 73 | 120 nM | 7 | 1340 nM | 67.2% | 72.9% | Active | Active | 
9 | CCCOc1ccccc1C(=O)NOCCCCCC(=O)NO |  | 8120 nM | 34 | 240 nM | 17 | 480 nM |  |  |  |  | 
10 | CC(/C=C/C(=O)NO)=C\[C@@H](C)C(=O)c1ccc(N(C)C)cc1 [TRICHOSTATIN] |  |  |  |  |  |  | 93.3% | 78.1% | Active | Active | IC50 [2]: 200 nM
11 | O=C(CCCCCONC(=O)c1ccc(C(F)(F)F)cc1)NO |  | 13000 nM | 50 | 260 nM | 7 | 1900 nM |  |  |  |  | 
12 | O=C(CCCCCONC(=O)c1ccco1)NO | 1000 nM | 8030 nM | 13 | 620 nM | 7 | 1130 nM |  |  |  |  | 
13 | O=C(CCCCCONC(=O)c1ccccc1F)NO | > 120000 nM | 9100 nM | 12 | 730 nM | 7 | 1250 nM |  |  |  |  | 
14 | O=C(/C=C/c1ccccc1)N[C@@H](CCCCCC(=O)NO)C(=O)Nc1cccc2cccnc12 |  |  |  |  |  |  |  |  |  |  | IC50 [2]: 1240 nM
15 | O=C1C(O)=C([C@H]2CC[C@H](c3ccc(Cl)cc3)CC2)C(=O)c2ccccc21 [ATOVAQUONE] |  |  |  |  | > 64100 | 0.16 nM |  |  |  |  | 
16 | CC(C)(C)c1ccc(C(=O)NOCCCCCC(=O)NO)cc1 | > 120000 nM | 12500 nM | 139 | 90 nM | 7 | 1870 nM | 68.6% | 48.3% | Active | Active | 
17 | O=C(CCCCCONC(=O)c1ccc(-c2ccccc2)cc1)NO | 500 nM | 10200 nM | 64 | 160 nM | 6 | 1830 nM | 64.2% | 89.3% | Active | Active | selectivity ratio [11]: 20
18 | Cc1ccc(C(=O)NOCCCCCC(=O)NO)cc1 |  | 12100 nM | 55 | 220 nM | 11 | 1140 nM |  |  |  |  | 
19 | CC(C)Oc1ccc(C(=O)NOCCCCCC(=O)NO)cc1 |  | 9760 nM | 65 | 150 nM | 7 | 1360 nM | 62.4% | 9.3% | Active | Active | 
20 | Cc1cc(C)cc(C(=O)NOCCCCCC(=O)NO)c1 | 330 nM | 1260 nM | 13 | 100 nM | 8 | 160 nM | 73.8% | 58.6% | Active | Active | selectivity ratio [11]: 4
21 | Cc1ccccc1C(=O)NOCCCCCC(=O)NO |  | 12700 nM | 11 | 1120 nM | 5 | 2540 nM |  |  |  |  | 
22 | Cc1cccc(C(=O)NOCCCCCC(=O)NO)c1 | 430 nM | 4690 nM | 25 | 190 nM | 7 | 660 nM | 75.5% | 73.9% | Active | Active | selectivity ratio [11]: 11
23 | CCCOc1ccc(C(=O)NOCCCCCC(=O)NO)cc1 |  | 16900 nM | 80 | 210 nM | 3 | 5290 nM |  |  |  |  | 
24 | CCCCCCOc1ccc(C(=O)NOCCCCCC(=O)NO)cc1 |  | > 50000 nM | > 143 | 350 nM | > 6 | 7910 nM |  |  |  |  | 
25 | CCOc1ccc(C(=O)NOCCCCCC(=O)NO)cc1 |  | 7680 nM | 33 | 230 nM | 6 | 1370 nM |  |  |  |  | 
26 | Nc1cccc(-c2csc(NC(=O)CCCCCCC(=O)NO)n2)c1 |  |  |  |  |  |  |  |  |  |  | selectivity ratio [12]: 333; IC50 (RAW): 600 nM
27 | CCCCc1nc2cc(/C=C/C(=O)NO)ccc2n1CCN(CC)CC [PRACINOSTAT] |  |  |  |  |  |  |  |  |  |  | IC50 (Plasmodium falciparum [13]): 80 nM; selectivity ratio [14]: > 4; IC50 [15]: > 800 nM; IC50 (Plasmodium berghei [16]): 150 nM
28 | CCN(CC)CCCC(C)Nc1ccnc2cc(Cl)ccc12 (stereo not drawn) [CHLOROQUINE] |  | > 10000 nM |  |  |  | > 10000 nM |  |  |  |  | 
29 | CCCOc1cccc(C(=O)NOCCCCCC(=O)NO)c1 |  | 7040 nM | 29 | 240 nM | 16 | 450 nM |  |  |  |  | 
